By IC50 is commonly meant the midpoint of a concentration-inhibition curve. A word on the Inhibition: it is the drop in the measured response relative to a control, in per cent. Higher therefore signals a response far below the control. A word on the EC50: it is the midpoint of the concentration-response curve. A lower EC50 goes with greater potency.

We go through ten molecules from ChEMBL document CHEMBL1148636, “Novel analogues of degarelix incorporating hydroxy-, methoxy-, and pegylated-urea moieties at positions 3, 5, 6 and the N-terminus. Part III” (J Med Chem, 2006).

Assay [1] deals with T1, Gonadotropin-releasing hormone receptor (Homo sapiens, UniProt P30968).
T1 sequence (P30968 whole entry): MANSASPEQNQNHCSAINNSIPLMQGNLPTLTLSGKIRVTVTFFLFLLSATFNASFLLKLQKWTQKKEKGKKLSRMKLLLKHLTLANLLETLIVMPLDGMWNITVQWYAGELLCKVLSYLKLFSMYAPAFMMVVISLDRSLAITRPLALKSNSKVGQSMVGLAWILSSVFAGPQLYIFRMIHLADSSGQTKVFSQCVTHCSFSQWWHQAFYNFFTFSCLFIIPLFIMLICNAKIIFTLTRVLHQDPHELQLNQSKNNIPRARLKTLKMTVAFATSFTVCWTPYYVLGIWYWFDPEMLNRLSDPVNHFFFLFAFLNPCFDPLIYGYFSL
In words: Antagonist activity at human GnRH receptor expressed in HEK293 cells as inhibition of GnRH-induced LH secretion by reporter gene assay. Format: functional, cell-based. The method in brief: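 HEK293 cells stably expressing cloned human GnRH receptor plus luciferase reporter under LH alpha subunit promoter; plated 5 × 10^4 cells/well, overnight 37 °C. Compounds in 1% DMSO, 11 half-log concentrations in duplicate, 10 min preincubation, then GnRH 1 nM final, ≥5 h at 37 °C; luminescence read. Percent of control fitted to IC50; geometric mean of ≥2 independent experiments.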
(Reporter assays use an easily measured gene product as a stand-in for the process of interest.)

Assay [2] relates to Rattus norvegicus. In words: Inhibition of GnRH-induced LH secretion in Sprague-Dawley rat at 50 ug, sc for 3 hrs. The class given is functional. The method in brief:
(§1)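 Male rats castrated ten days earlier (≥5 per group) injected sc with 50 μg peptide in 50 μL 5% mannitol (0.6% DMSO in the stock); vehicle controls run alongside. Tail-tip blood taken pre-dose and at 3, 72, 96, 120, 144, 168 and sometimes 192 h; plasma LH by RIA, all samples of one experiment in the same assay; >80% inhibition scored.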

The test system of assay [3] is Rattus norvegicus. In words: Antiovulatory activity in rat at 2 ug, sc. The class given is functional, organism-based. The gist of the method: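 Cycling rats (250-300 g) given peptide 2 μg in 200 μL saline or 5% DMSO in saline sc at noon on proestrus; scored as number of rats ovulating over total treated (8 per group).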
Assay [4] relates to Mast cell (Rattus norvegicus). The experiment in a line: Histamine release in mast cells by ELISA. A general note: An ELISA detects its analyte on a solid surface through an enzyme-linked reagent.
Assay [5] concerns Rattus norvegicus. The experiment in a line: Inhibition of GnRH-induced LH secretion in Sprague-Dawley rat at 50 ug, sc for 72 hrs. Format: functional. The method in brief:
as §1

For assay [6], the system named is Rattus norvegicus. In words: Inhibition of GnRH-induced LH secretion in Sprague-Dawley rat at 50 ug, sc for 96 hrs. The class given is functional. The gist of the method: as §1
The subject of assay [7] is Rattus norvegicus. In words: Inhibition of GnRH-induced LH secretion in Sprague-Dawley rat at 50 ug, sc for 120 hrs. The class given is functional. The method in brief:
as §1

Values after ≈ are worked out from the molar mass of the structure shown. Active and inactive are the calls of the source. The calls are words filed in the database; no cut-off is given here. Numbered stars: 1 amine (or outer) side, 2 acyl side, 3 side chain; on linkers, the order of the positions; unused ones are H or OH. Square brackets hold non-standard residues; d marks the D form. Side chains are listed from the residue outwards. Peptide text beside a SMILES is read from it. * marks the point of attachment. dPhe(4-NHCONH2) = NC(=O)Nc1ccc(C[C@@H](N)C(=O)O)cc1; Dihydroorotyl(S) = O=C1C[C@@H](C(=O)*)NC(=O)N1; dPhe(4-NH2) = Nc1ccc(C[C@@H](N)C(=O)O)cc1; dPhe(4-Cl) = N[C@H](Cc1ccc(Cl)cc1)C(=O)O; Phe(4-NH2) = Nc1ccc(C[C@H](N)C(=O)O)cc1; d2Nal = N[C@H](Cc1ccc2ccccc2c1)C(=O)O; Lys(iPr) = CC(C)NCCCC[C@H](N)C(=O)O; NHCH2CH2OCH2CH2OEt = CCOCCOCCN*; d3Pal = N[C@H](Cc1cccnc1)C(=O)O; Methoxycarbamoyl = CONC(=O)*; CO = O=C([*:1])[*:2] A value given as a limit tells only on which side of the number the result lay.

Molecule `CCOCCOCCNC(=O)N[C@H](Cc1ccc2ccccc2c1)C(=O)N[C@H](Cc1ccc(Cl)cc1)C(=O)N[C@H](Cc1cccnc1)C(=O)N[C@@H](CO)C(=O)N[C@@H](Cc1ccc(NC(=O)[C@@H]2CC(=O)NC(=O)N2)cc1)C(=O)N[C@H](Cc1ccc(NC(=O)NOC)cc1)C(=O)N[C@@H](CC(C)C)C(=O)N[C@@H](CCCCNC(C)C)C(=O)N1CCC[C@H]1C(=O)N[C@H](C)C(N)=O` ({NHCH2CH2OCH2CH2OEt-CO}-[d2Nal][dPhe(4-Cl)][d3Pal]S[Phe(4-NH2)](Dihydroorotyl(S))[dPhe(4-NH2)](Methoxycarbamoyl)L[Lys(iPr)]P[dA]-NH2) had a concentration for half-maximal inhibition (IC50) in assay [1] of 1.61 nM. In addition, the Inhibition in the assay on Rattus norvegicus [2] is on record as above 80%.

In turn, `CONC(=O)Nc1ccc(C[C@@H](NC(=O)[C@H](Cc2ccc(NC(=O)NOC)cc2)N(C)C(=O)[C@H](CO)NC(=O)[C@@H](Cc2cccnc2)NC(=O)[C@@H](Cc2ccc(Cl)cc2)NC(=O)[C@@H](Cc2ccc3ccccc3c2)NC(C)=O)C(=O)N[C@@H](CC(C)C)C(=O)N[C@@H](CCCCNC(C)C)C(=O)N2CCC[C@H]2C(=O)N[C@H](C)C(N)=O)cc1` had a half-inhibitory concentration (IC50) in assay [1] of 0.7 nM. For the same molecule, the result in the assay with Rattus norvegicus [3] was Active. Moreover, a half-maximal response in assay [4] (EC50) required 43.1 µg/mL (≈ 26.8 µM).

Turning to `CONC(=O)Nc1ccc(C[C@H](NC(=O)[C@H](CO)NC(=O)[C@@H](Cc2cccnc2)NC(=O)[C@@H](Cc2ccc(Cl)cc2)NC(=O)[C@@H](Cc2ccc3ccccc3c2)NC(C)=O)C(=O)N[C@H](Cc2ccc(NC(=O)NOC)cc2)C(=O)N[C@@H](CC(C)C)C(=O)N[C@@H](CCCCNC(C)C)C(=O)N2CCC[C@H]2C(=O)N[C@H](C)C(N)=O)cc1`, the midpoint of inhibition in assay [1], the IC50, lay at 0.91 nM. Also, in the assay on Rattus norvegicus [3], the outcome was Active. In assay [4], this molecule returned an EC50 of 46 µg/mL (≈ 28.8 µM).

As to `CC(=O)Nc1ccc(C[C@H](NC(=O)[C@H](CO)NC(=O)[C@@H](Cc2cccnc2)NC(=O)[C@@H](Cc2ccc(Cl)cc2)NC(=O)[C@@H](Cc2ccc3ccccc3c2)NC(C)=O)C(=O)N[C@H](Cc2ccc(NC(C)=O)cc2)C(=O)N[C@@H](CC(C)C)C(=O)N[C@@H](CCCCNC(C)C)C(=O)N2CCC[C@H]2C(=O)N[C@H](C)C(N)=O)cc1` [ACYLINE], the result with Rattus norvegicus [3] was Active. Moreover, a half-maximal effect in assay [4] (EC50) was put at 461 µg/mL (≈ 301 µM).

In assay [1], `CCOCCOCCNC(=O)N[C@H](Cc1ccc2ccccc2c1)C(=O)N[C@H](Cc1ccc(Cl)cc1)C(=O)N[C@H](Cc1cccnc1)C(=O)N[C@@H](CO)C(=O)N[C@@H](Cc1ccc(NC(=O)NOC)cc1)C(=O)N[C@H](Cc1ccc(NC(N)=O)cc1)C(=O)N[C@@H](CC(C)C)C(=O)N[C@@H](CCCCNC(C)C)C(=O)N1CCC[C@H]1C(=O)N[C@H](C)C(N)=O` gave a 50% inhibitory concentration (IC50) of 2.98 nM. Further, in the assay with Rattus norvegicus [3], the outcome was Active. Moreover, the half-maximal effective concentration (EC50) in assay [4] turned out to be 50.6 µg/mL (≈ 30.1 µM).

Regarding `CCOCCOCCNC(=O)Nc1ccc(C[C@H](NC(=O)[C@H](CO)NC(=O)[C@@H](Cc2cccnc2)NC(=O)[C@@H](Cc2ccc(Cl)cc2)NC(=O)[C@@H](Cc2ccc3ccccc3c2)NC(C)=O)C(=O)N[C@H](Cc2ccc(NC(N)=O)cc2)C(=O)N[C@@H](CC(C)C)C(=O)N[C@@H](CCCCNC(C)C)C(=O)N2CCC[C@H]2C(=O)N[C@H](C)C(N)=O)cc1` (Ac-[d2Nal][dPhe(4-Cl)][d3Pal]S[Phe(4-NH2)]([CO-NHCH2CH2OCH2CH2OEt])[dPhe(4-NHCONH2)]L[Lys(iPr)]P[dA]-NH2), the outcome in the assay on Rattus norvegicus [3] was Active. Besides, the midpoint of the response in assay [4], the EC50, lay at 910 µg/mL (≈ 551 µM).

In the case of `CONC(=O)Nc1ccc(C[C@H](NC(=O)[C@H](CO)NC(=O)[C@@H](Cc2cccnc2)NC(=O)[C@@H](Cc2ccc(Cl)cc2)NC(=O)[C@@H](Cc2ccc3ccccc3c2)NC(C)=O)C(=O)N[C@H](Cc2ccc(NC(N)=O)cc2)C(=O)N[C@@H](CC(C)C)C(=O)N[C@@H](CCCCNC(C)C)C(=O)N2CCC[C@H]2C(=O)N[C@H](C)C(N)=O)cc1` (Ac-[d2Nal][dPhe(4-Cl)][d3Pal]S[Phe(4-NH2)](Methoxycarbamoyl)[dPhe(4-NHCONH2)]L[Lys(iPr)]P[dA]-NH2), in assay [1], the IC50 is 0.6 nM. In the assay with Rattus norvegicus [5], this molecule yielded an Inhibition above 80%.

Regarding `CONC(=O)Nc1ccc(C[C@@H](NC(=O)[C@H](Cc2ccc(NC(=O)[C@@H]3CC(=O)NC(=O)N3)cc2)NC(=O)[C@H](CO)NC(=O)[C@@H](Cc2cccnc2)NC(=O)[C@@H](Cc2ccc(Cl)cc2)NC(=O)[C@@H](Cc2ccc3ccccc3c2)NC(C)=O)C(=O)N[C@@H](CC(C)C)C(=O)N[C@@H](CCCCNC(C)C)C(=O)N2CCC[C@H]2C(=O)N[C@H](C)C(N)=O)cc1` (Ac-[d2Nal][dPhe(4-Cl)][d3Pal]S[Phe(4-NH2)](Dihydroorotyl(S))[dPhe(4-NH2)](Methoxycarbamoyl)L[Lys(iPr)]P[dA]-NH2), the half-inhibitory concentration (IC50) in assay [1] was 0.51 nM. Also, in the assay on Rattus norvegicus [6], the Inhibition was above 80%.

`CCOCCOCCNC(=O)Nc1ccc(C[C@H](NC(=O)[C@H](CO)NC(=O)[C@@H](Cc2cccnc2)NC(=O)[C@@H](Cc2ccc(Cl)cc2)NC(=O)[C@@H](Cc2ccc3ccccc3c2)NC(=O)NCCOCCOCC)C(=O)N[C@H](Cc2ccc(NC(N)=O)cc2)C(=O)N[C@@H](CC(C)C)C(=O)N[C@@H](CCCCNC(C)C)C(=O)N2CCC[C@H]2C(=O)N[C@H](C)C(N)=O)cc1` had an IC50 in assay [1] of 1.12 nM. The outcome in the assay with Rattus norvegicus [3] was Active. Besides, the concentration for a half-maximal effect (EC50) in assay [4] is above 1000 µg/mL.

Turning to `CC(=O)N[C@H](Cc1ccc2ccccc2c1)C(=O)N[C@H](Cc1ccc(Cl)cc1)C(=O)N[C@H](Cc1cccnc1)C(=O)N[C@@H](CO)C(=O)N[C@@H](Cc1ccc(NC(=O)[C@@H]2CC(=O)NC(=O)N2)cc1)C(=O)N[C@H](Cc1ccc(NC(N)=O)cc1)C(=O)N[C@@H](CC(C)C)C(=O)N[C@@H](CCCCNC(C)C)C(=O)N1CCC[C@H]1C(=O)N[C@H](C)C(N)=O` [DEGARELIX] (Ac-[d2Nal][dPhe(4-Cl)][d3Pal]S[Phe(4-NH2)](Dihydroorotyl(S))[dPhe(4-NHCONH2)]L[Lys(iPr)]P[dA]-NH2), in the assay on Rattus norvegicus [3], the result was Active. Moreover, the concentration giving a half-maximal response (EC50) in assay [4] is above 1000 µg/mL. In the assay with Rattus norvegicus [7], this molecule yielded an Inhibition above 80%.
